Laboratory results published in ChEMBL document CHEMBL5260793, “Novel pyrazolo[3,4-d]pyrimidine with 4-(1H-benzimidazol-2-yl)-phenylamine as broad spectrum anticancer agents: Synthesis, cell based assay, topoisomerase inhibition, DNA intercalation and bovine serum albumin studies” (Eur J Med Chem, 2017).
Activity calls are given as the source filed them. The calls are words filed in the database; no cut-off is given here.

Key:
[1] = test system: Panel leukemia (Carcinoma cell lines); assay: Anticancer activity against human Panel leukemia (Carcinoma cell lines) assessed as lethality incubated for 48 hrs by Sulphorhodamine B assay; type: functional
[2] = molecular target: DNA topoisomerase 2-alpha (Homo sapiens) (UniProt P11388); assay: Inhibition of human DNA topoisomerase II-alpha mediated supercoiled pHOT1 plasmid DNA relaxation at 50 uM incubated for 30 mins by ethidium bromide staining based agarose gel electrophoresis analysis
Summary of the method: (§1)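 Reaction buffer: 50 mM Tris-Cl pH 8.0, 120 mM KCl, 10 mM MgCl2, 0.5 mM ATP, 0.5 mM DTT. Each reaction held 500 ng supercoiled pHOT1 and 1 U human Topo IIα, with compound at 10–100 μM, for 30 min at 37 °C. Reactions were stopped with glycerol/EDTA/bromophenol blue, run on 1% agarose in TBE, and stained with ethidium bromide. Etoposide 25 μM was the positive control.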

Calf thymus DNA [3] = assay: Binding affinity to calf thymus DNA assessed as maximum absorption wavelength shift at pH 7.4 at 10 uM by UV-vis absorption spectroscopy; type: nucleic-acid assay; details: Bos taurus
Summary of the method: (§2)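 Absorption titration at 300 K in a 1 cm cell, background subtracted. Compound was fixed (10 μM per legend; 20 μM in methods) with ct-DNA added up to 15–20 μM in 10 mM phosphate buffer, pH 7.4 (A260/A280 1.82). A buffer-addition control was run. K was taken from the 1/(Af−Aobs) vs 1/[DNA] fit.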

Albumin = Albumin (Bos taurus, UniProt P02769); assay: Binding affinity to bovine serum albumin assessed as decrease in fluorescence intensity at pH 7.4 at 0 to 30 uM by fluorescence quenching method; details: cattle
[4] = test system: Panel breast (Carcinoma cell lines); assay: Anticancer activity against human Panel breast (Carcinoma cell lines) assessed as lethality incubated for 48 hrs by Sulphorhodamine B assay; type: functional; details: read-out: LC50 (the source's name)
Calf thymus DNA [5] = assay: Displacement of Ethidium bromide from calf thymus DNA/EtBr complex assessed as decrease in fluorescent intensity by fluorescence based EtBr-displacement assay; type: nucleic-acid assay; details: Bos taurus
Summary of the method: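 ct-DNA (0–20 μM) was pre-mixed with ethidium bromide, diluted from a 1 mM stock. Compound was then added in 2 μM steps up to 50 μM, with mixing after each addition. Emission was recorded with excitation at 480 nm.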

[6] = test system: Panel leukemia (Carcinoma cell lines); assay: Anticancer activity against human Panel leukemia (Carcinoma cell lines) assessed as cell growth inhibition incubated for 48 hrs by Sulphorhodamine B assay; type: functional
Summary of the method: (§3)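 NCI-60 five-dose screen. Cells in RPMI 1640 with 5% FBS and 2 mM L-glutamine were plated at 5,000–40,000 cells/well and held 24 h before dosing. Compounds came from DMSO stocks and were given at five concentrations (10-fold or ½-log dilutions) for 48 h at 37 °C. Adherent cells were TCA-fixed and stained with SRB; A515 was read. GI50 was set from growth = 50% and TGI from Ti = Tz, using Tz/C/Ti.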

[7] = test system: Panel ovarian (Carcinoma cell lines); assay: Anticancer activity against human Panel ovarian (Carcinoma cell lines) assessed as total growth inhibition incubated for 48 hrs by Sulphorhodamine B assay; type: functional
[8] = test system: Panel colon (Carcinoma cell lines); assay: Anticancer activity against human Panel colon (Carcinoma cell lines) assessed as total growth inhibition incubated for 48 hrs by Sulphorhodamine B assay; type: functional; summary of the method: as §3
[9] = Anticancer activity against human Non-small cell lung cancer cell line assessed as lethality incubated for 48 hrs by Sulphorhodamine B assay; type: functional
[10] = molecular target: T1, DNA topoisomerase 1 (Homo sapiens) (UniProt P11387); assay: Inhibition of human DNA topoisomerase I mediated supercoiled pHOT1 plasmid DNA relaxation upto 100 uM incubated for 30 mins by ethidium bromide staining based agarose gel electrophoresis analysis
T1 sequence (whole entry): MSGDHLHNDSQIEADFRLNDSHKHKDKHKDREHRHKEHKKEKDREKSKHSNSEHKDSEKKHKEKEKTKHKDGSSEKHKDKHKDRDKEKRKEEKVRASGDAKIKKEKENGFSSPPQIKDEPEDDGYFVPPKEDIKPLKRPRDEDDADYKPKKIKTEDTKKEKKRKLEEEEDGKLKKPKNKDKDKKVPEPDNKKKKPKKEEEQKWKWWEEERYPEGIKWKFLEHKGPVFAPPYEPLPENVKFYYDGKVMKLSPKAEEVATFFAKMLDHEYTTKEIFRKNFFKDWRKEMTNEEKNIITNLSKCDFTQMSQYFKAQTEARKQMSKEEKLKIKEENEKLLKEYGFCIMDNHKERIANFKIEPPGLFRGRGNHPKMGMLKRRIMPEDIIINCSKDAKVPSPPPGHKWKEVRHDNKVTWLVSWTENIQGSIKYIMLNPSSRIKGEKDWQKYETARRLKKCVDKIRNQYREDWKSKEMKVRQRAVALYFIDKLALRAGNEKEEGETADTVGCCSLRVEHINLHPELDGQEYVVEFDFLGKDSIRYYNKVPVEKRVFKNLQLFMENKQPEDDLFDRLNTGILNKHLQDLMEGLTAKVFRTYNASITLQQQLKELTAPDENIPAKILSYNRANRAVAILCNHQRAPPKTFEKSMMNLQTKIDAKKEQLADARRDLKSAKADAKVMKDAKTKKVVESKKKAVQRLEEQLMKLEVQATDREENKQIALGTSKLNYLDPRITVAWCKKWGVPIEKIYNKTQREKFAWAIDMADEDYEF

[11] = test system: Panel prostate (Carcinoma cell lines); assay: Anticancer activity against human Panel prostate (Carcinoma cell lines) assessed as lethality incubated for 48 hrs by Sulphorhodamine B assay; type: functional
[12] = test system: Panel ovarian (Carcinoma cell lines); assay: Anticancer activity against human Panel ovarian (Carcinoma cell lines) assessed as lethality incubated for 48 hrs by Sulphorhodamine B assay; type: functional
[13] = test system: Panel melanoma (Carcinoma cell lines); assay: Anticancer activity against human Panel melanoma (Carcinoma cell lines) assessed as cell growth inhibition incubated for 48 hrs by Sulphorhodamine B assay; type: functional; summary of the method: as §3
[14] = test system: Panel CNS (Carcinoma cell lines); assay: Anticancer activity against human Panel CNS (Carcinoma cell lines) assessed as lethality incubated for 48 hrs by Sulphorhodamine B assay; type: functional
[15] = test system: Panel CNS (Carcinoma cell lines); assay: Anticancer activity against human Panel CNS (Carcinoma cell lines) assessed as total growth inhibition incubated for 48 hrs by Sulphorhodamine B assay; type: functional; summary of the method: as §3
[16] = test system: Panel breast (Carcinoma cell lines); assay: Anticancer activity against human Panel breast (Carcinoma cell lines) assessed as cell growth inhibition incubated for 48 hrs by Sulphorhodamine B assay; type: functional; summary of the method: as §3
[17] = test system: Panel renal (Carcinoma cell lines); assay: Anticancer activity against human Panel renal (Carcinoma cell lines) assessed as total growth inhibition incubated for 48 hrs by Sulphorhodamine B assay; type: functional
[18] = test system: Panel renal (Carcinoma cell lines); assay: Anticancer activity against human Panel renal (Carcinoma cell lines) assessed as lethality incubated for 48 hrs by Sulphorhodamine B assay; type: functional
[19] = Anticancer activity against human Non-small cell lung cancer cell line assessed as total growth inhibition incubated for 48 hrs by Sulphorhodamine B assay; type: functional; summary of the method: as §3
[20] = test system: Panel renal (Carcinoma cell lines); assay: Anticancer activity against human Panel renal (Carcinoma cell lines) assessed as cell growth inhibition incubated for 48 hrs by Sulphorhodamine B assay; type: functional; summary of the method: as §3
Calf thymus DNA [21] = assay: Binding affinity to calf thymus DNA assessed as hypochromicity at pH 7.4 at 10 uM by UV-vis absorption spectroscopy; type: nucleic-acid assay; details: Bos taurus; summary of the method: as §2
[22] = test system: Panel ovarian (Carcinoma cell lines); assay: Anticancer activity against human Panel ovarian (Carcinoma cell lines) assessed as cell growth inhibition incubated for 48 hrs by Sulphorhodamine B assay; type: functional; summary of the method: as §3
[23] = molecular target: DNA topoisomerase 2-alpha (Homo sapiens) (UniProt P11388); assay: Inhibition of human DNA topoisomerase II-alpha mediated supercoiled pHOT1 plasmid DNA relaxation at 75 uM incubated for 30 mins by ethidium bromide staining based agarose gel electrophoresis analysis; summary of the method: as §1
[24] = test system: Panel colon (Carcinoma cell lines); assay: Anticancer activity against human Panel colon (Carcinoma cell lines) assessed as lethality incubated for 48 hrs by Sulphorhodamine B assay; type: functional
[25] = Anticancer activity against human Non-small cell lung cancer cell line assessed as cell growth inhibition incubated for 48 hrs by Sulphorhodamine B assay; type: functional; summary of the method: as §3
[26] = test system: Panel CNS (Carcinoma cell lines); assay: Anticancer activity against human Panel CNS (Carcinoma cell lines) assessed as cell growth inhibition incubated for 48 hrs by Sulphorhodamine B assay; type: functional; summary of the method: as §3
[27] = test system: Panel breast (Carcinoma cell lines); assay: Anticancer activity against human Panel breast (Carcinoma cell lines) assessed as total growth inhibition incubated for 48 hrs by Sulphorhodamine B assay; type: functional; summary of the method: as §3
[28] = test system: Panel melanoma (Carcinoma cell lines); assay: Anticancer activity against human Panel melanoma (Carcinoma cell lines) assessed as total growth inhibition incubated for 48 hrs by Sulphorhodamine B assay; type: functional; summary of the method: as §3
[29] = test system: Panel prostate (Carcinoma cell lines); assay: Anticancer activity against human Panel prostate (Carcinoma cell lines) assessed as total growth inhibition incubated for 48 hrs by Sulphorhodamine B assay; type: functional; summary of the method: as §3
[30] = test system: Panel colon (Carcinoma cell lines); assay: Anticancer activity against human Panel colon (Carcinoma cell lines) assessed as cell growth inhibition incubated for 48 hrs by Sulphorhodamine B assay; type: functional; summary of the method: as §3
[31] = test system: Panel prostate (Carcinoma cell lines); assay: Anticancer activity against human Panel prostate (Carcinoma cell lines) assessed as cell growth inhibition incubated for 48 hrs by Sulphorhodamine B assay; type: functional; summary of the method: as §3
[32] = test system: Panel leukemia (Carcinoma cell lines); assay: Anticancer activity against human Panel leukemia (Carcinoma cell lines) assessed as total growth inhibition incubated for 48 hrs by Sulphorhodamine B assay; type: functional
[33] = test system: Panel melanoma (Carcinoma cell lines); assay: Anticancer activity against human Panel melanoma (Carcinoma cell lines) assessed as lethality incubated for 48 hrs by Sulphorhodamine B assay; type: functional
[34] = molecular target: DNA topoisomerase 2-alpha (Homo sapiens) (UniProt P11388); assay: Inhibition of human DNA topoisomerase II-alpha mediated supercoiled pHOT1 plasmid DNA relaxation at 100 uM incubated for 30 mins by ethidium bromide staining based agarose gel electrophoresis analysis; summary of the method: as §1

Chain of Albumin (P02769 whole entry): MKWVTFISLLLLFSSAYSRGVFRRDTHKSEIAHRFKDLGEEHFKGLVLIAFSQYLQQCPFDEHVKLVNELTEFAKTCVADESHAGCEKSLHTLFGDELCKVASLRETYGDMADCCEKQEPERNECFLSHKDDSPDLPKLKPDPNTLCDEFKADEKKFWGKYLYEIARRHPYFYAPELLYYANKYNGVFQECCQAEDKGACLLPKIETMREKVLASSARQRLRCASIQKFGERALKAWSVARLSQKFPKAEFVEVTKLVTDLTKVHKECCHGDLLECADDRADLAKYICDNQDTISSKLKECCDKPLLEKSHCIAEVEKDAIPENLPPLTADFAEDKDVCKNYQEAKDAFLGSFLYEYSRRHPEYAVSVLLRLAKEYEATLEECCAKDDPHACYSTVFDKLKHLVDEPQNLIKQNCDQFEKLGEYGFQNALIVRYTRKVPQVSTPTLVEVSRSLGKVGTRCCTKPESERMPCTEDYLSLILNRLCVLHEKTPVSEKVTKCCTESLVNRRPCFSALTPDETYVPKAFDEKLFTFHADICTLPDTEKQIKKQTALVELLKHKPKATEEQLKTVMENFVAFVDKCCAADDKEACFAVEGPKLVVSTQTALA
Chain of DNA topoisomerase 2-alpha (Homo sapiens) (P11388 whole entry): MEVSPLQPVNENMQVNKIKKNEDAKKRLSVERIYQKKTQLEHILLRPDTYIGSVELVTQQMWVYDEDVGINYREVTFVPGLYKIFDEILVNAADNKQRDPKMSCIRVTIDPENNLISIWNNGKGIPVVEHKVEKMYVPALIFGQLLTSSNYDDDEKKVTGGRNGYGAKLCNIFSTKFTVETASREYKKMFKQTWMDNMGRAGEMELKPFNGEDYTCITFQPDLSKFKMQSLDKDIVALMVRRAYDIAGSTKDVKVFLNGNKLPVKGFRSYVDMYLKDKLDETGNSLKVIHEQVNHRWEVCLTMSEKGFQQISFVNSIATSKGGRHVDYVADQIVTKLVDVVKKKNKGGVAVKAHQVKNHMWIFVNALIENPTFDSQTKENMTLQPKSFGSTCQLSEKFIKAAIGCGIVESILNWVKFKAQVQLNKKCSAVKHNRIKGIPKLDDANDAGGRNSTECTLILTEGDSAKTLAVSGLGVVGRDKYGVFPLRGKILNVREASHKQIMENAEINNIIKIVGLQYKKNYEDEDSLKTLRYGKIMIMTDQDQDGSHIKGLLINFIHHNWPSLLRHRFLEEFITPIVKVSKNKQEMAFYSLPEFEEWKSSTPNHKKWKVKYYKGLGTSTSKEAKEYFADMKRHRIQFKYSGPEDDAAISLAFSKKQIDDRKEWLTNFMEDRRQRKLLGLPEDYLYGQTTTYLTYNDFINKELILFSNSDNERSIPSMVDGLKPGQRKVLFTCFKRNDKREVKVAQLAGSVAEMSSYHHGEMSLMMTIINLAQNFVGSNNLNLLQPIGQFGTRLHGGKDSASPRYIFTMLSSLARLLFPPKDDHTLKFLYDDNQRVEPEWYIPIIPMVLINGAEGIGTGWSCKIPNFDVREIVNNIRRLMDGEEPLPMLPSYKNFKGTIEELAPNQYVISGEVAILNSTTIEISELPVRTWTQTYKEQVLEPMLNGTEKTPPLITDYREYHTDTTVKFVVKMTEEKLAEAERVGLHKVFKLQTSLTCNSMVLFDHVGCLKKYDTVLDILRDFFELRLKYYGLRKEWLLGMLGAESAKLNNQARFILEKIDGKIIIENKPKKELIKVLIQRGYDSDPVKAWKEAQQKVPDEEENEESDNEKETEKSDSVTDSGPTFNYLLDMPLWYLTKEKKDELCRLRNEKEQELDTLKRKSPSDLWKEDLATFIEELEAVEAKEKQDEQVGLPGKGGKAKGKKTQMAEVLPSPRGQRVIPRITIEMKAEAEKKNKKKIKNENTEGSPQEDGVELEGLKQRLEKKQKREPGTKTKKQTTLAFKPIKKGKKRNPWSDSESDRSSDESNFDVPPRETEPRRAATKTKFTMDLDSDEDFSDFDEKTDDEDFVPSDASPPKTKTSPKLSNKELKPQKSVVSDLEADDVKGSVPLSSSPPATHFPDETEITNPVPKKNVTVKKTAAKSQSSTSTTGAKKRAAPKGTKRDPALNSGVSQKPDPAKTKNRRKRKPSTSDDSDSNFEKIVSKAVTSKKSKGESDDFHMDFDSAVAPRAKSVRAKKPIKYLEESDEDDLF

Row | SMILES | inhibition [2] | Activity (Calf thymus DNA [3]) | Activity (Albumin) | GI50 [6] | TGI [8] | inhibition [10] | GI50 [13] | TGI [15] | GI50 [16] | TGI [19] | GI50 [20] | Activity (Calf thymus DNA [21]) | GI50 [22] | inhibition [23] | GI50 [25] | GI50 [26] | TGI [27] | TGI [28] | TGI [29] | inhibition [34] | other results
1 | c1ccc2[nH]c(-c3ccc(Nc4nc(N5CCCC5)nc5[nH]ncc45)cc3)nc2c1 | Active | 259 nm | Active | 2.38 µM | 5.88 µM | inactive | 0.67 µM | 2.01 µM | 0.73 µM | 3.17 µM | 1.22 µM | Active | 1.1 µM | Active | 1.08 µM | 0.86 µM | 2.08 µM | 1.53 µM | 3.14 µM | Active | LC50 [1]: 31.8 µM; CC50 [4]: 6.35 µM; Activity (Calf thymus DNA [5]): Active; TGI [7]: 2.73 µM; LC50 (lethal concentration, 50% cell kill) [9]: 11.5 µM; LC50 [11]: 20.6 µM; LC50 (concentration killing 50% of cells) [12]: 6.85 µM; LC50 (concentration killing 50% of cells) [14]: 4.17 µM; TGI [17]: 2.67 µM; LC50 (50% lethal concentration) [18]: 7.04 µM; LC50 (lethal concentration, 50% cell kill) [24]: 2.23 µM; GI50 [30]: 2.32 µM; GI50 [31]: 1.37 µM; TGI [32]: 6.7 µM; LC50 (lethal concentration 50) [33]: 4.32 µM
2 | c1ccc2[nH]c(-c3ccc(Nc4nc(N5CCOCC5)nc5[nH]ncc45)cc3)nc2c1 | Active | 260 nm | Active | – | – | inactive | – | – | – | – | – | Active | – | Active | – | – | – | – | – | Active | –
3 | CC[C@H](CO)Nc1nc(NCc2ccccc2)c2ncn(C(C)C)c2n1 [SELICICLIB] | – | – | – | 37.5 µM | 84.9 µM | – | 14.8 µM | 82.2 µM | 22.7 µM | 84.8 µM | 24.9 µM | – | 29.3 µM | – | 23.6 µM | 24.7 µM | 73 µM | 57.6 µM | 81.5 µM | – | GI50 [30]: 24.8 µM; GI50 [31]: 17.9 µM
4 | c1ccc(CNc2nc(Nc3ccc(-c4nc5ccccc5[nH]4)cc3)c3cn[nH]c3n2)cc1 | Active | 264 nm | Active | 2.67 µM | 5.12 µM | inactive | 1.85 µM | 16.7 µM | 2.04 µM | 8.99 µM | 2.3 µM | Active | 2.52 µM | Active | 2.54 µM | 2.96 µM | 5.85 µM | 4.29 µM | 9.43 µM | Active | LC50 [1]: > 100 µM; CC50 [4]: 46.3 µM; Activity (Calf thymus DNA [5]): Active; TGI [7]: 7.83 µM; LC50 (lethal concentration, 50% cell kill) [9]: 55.3 µM; LC50 [11]: 41.8 µM; LC50 (concentration killing 50% of cells) [12]: 41.8 µM; LC50 (concentration killing 50% of cells) [14]: 28.1 µM; TGI [17]: 6.16 µM; LC50 (50% lethal concentration) [18]: 31.2 µM; LC50 (lethal concentration, 50% cell kill) [24]: 34.7 µM; GI50 [30]: 2 µM; GI50 [31]: 2.56 µM; TGI [32]: 6.43 µM; LC50 (lethal concentration 50) [33]: 19.3 µM
5 | NCCNc1nc(Nc2ccc(-c3nc4ccccc4[nH]3)cc2)c2cn[nH]c2n1 | Active | 259 nm | Active | – | – | inactive | – | – | – | – | – | Active | – | Active | – | – | – | – | – | Active | –
